Laboratory results published in ChEMBL document CHEMBL4610093, “Bioreductively Activatable Prodrug Conjugates of Combretastatin A-1 and Combretastatin A-4 as Anticancer Agents Targeted toward Tumor-Associated Hypoxia” (J Nat Prod, 2020).

Assays:
[1] = Stability of the compound in pH 7.4 potassium phosphate buffer assessed as compound hydrolysis after 48 hrs; assay type: physicochemical; settings: read-out: Drug degradation
[2] = Inhibition of bovine brain tubulin polymerisation preincubated for 15 mins followed by GTP addition and measured for 20 mins by turbidimetry based spectrophotometric method; parameters: species or system Bos taurus
In short: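 Bovine brain tubulin at 1.0 mg/mL (10 µM) in 0.8 M monosodium glutamate (pH 6.6) with 4% DMSO and compound. Preincubated 15 min at 30 °C, chilled, then 0.4 mM GTP added. Temperature jumped from 0 to 30 °C; turbidity at 350 nm followed for 20 min. IC50 is the concentration halving extent of assembly.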

Tubulin (Homo sapiens) [3] = biological target: T1, Tubulin (Homo sapiens) (UniProt P68371+Q9H4B7+P0DPH7+P68366+Q13509+Q71U36+P04350+Q3ZCM7+P07437+P68363+Q9BQE3+Q6PEY2+Q13885+Q9BVA1+Q9BUF5); assay: Inhibition of [3H]colchicine binding to tubulin (unknown origin) at 1 uM incubated for 10 mins by scintillation counting relative to control; assay type: protein-complex assay
In short: (§1)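 Purified tubulin at 1.0 µM with 5.0 µM [3H]colchicine, in 1.0 M monosodium glutamate (pH 6.6), 0.5 mg/mL BSA, 0.1 M glucose-1-phosphate, 1.0 mM MgCl2, 1.0 mM GTP and 5% DMSO. Incubated 10 min at 37 °C, then filter-bound radioactivity counted. Percent inhibition taken against no-inhibitor controls, corrected for filter binding without tubulin.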

Tubulin (Homo sapiens) [4] = biological target: T1, Tubulin (Homo sapiens); assay: Inhibition of [3H]colchicine binding to tubulin (unknown origin) at 5 uM incubated for 10 mins by scintillation counting relative to control; assay type: protein-complex assay; in short: as §1
[5] = biological target: T2, NADPH-cytochrome P450 oxidoreductase (Rattus norvegicus, UniProt P00388); assay: Substrate activity at rat NADPH-cytochrome P450 oxidoreductase expressed in supersomes assessed as compound cleavage after 90 mins in anaerobic condition by HPLC analysis; settings: read-out: Drug degradation
T2 sequence (P00388 whole entry): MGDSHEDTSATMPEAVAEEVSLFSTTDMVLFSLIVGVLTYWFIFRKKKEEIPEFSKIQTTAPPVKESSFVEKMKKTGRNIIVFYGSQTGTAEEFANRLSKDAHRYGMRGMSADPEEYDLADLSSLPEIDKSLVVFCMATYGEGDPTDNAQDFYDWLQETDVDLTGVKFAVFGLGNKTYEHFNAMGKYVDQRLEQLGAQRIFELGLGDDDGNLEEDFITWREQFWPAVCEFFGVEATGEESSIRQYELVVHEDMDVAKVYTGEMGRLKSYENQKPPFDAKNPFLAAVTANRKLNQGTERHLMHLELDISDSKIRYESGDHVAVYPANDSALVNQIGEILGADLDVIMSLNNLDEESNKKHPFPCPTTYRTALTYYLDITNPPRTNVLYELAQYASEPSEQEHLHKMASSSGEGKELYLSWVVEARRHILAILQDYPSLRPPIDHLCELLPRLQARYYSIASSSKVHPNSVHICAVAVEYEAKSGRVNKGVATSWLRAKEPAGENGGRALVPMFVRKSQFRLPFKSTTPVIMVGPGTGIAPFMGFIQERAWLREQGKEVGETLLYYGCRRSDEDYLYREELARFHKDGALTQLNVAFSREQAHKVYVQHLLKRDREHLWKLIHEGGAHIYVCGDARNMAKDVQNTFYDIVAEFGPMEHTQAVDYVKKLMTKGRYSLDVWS
In short: (§2)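 Rat POR supersomes (0.006 U) with 0.8 mM NADPH, acting on compound diluted from 10 mM DMSO stock into 200 mM potassium phosphate pH 7.4 with 0.1% Triton X-100 and 400 µM protocatechuic acid. Made anaerobic by N2 evacuation/sparging plus 0.08 U protocatechuate dioxygenase. Incubated at 37 °C, quenched with acetonitrile, quantified by HPLC against standard curves; no-POR controls.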

A549 [6] = assay: Cytotoxicity against human A549 cells incubated for 52 hrs in oxic condition by sulforhodamine B assay; assay type: functional; settings: A549, 52 h
In short: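 Normoxic arm: A549 cells at 6000 cells/well, 2 h attachment. Serial dilutions from DMSO stocks, top final concentration 50 µg/mL, in duplicate. Drug exposure 4 h under 95% air/5% CO2, then 48 h aerobic culture. Cytotoxicity read by SRB.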

A549 [7] = assay: Cytotoxicity against human A549 cells incubated for 4 hrs in anoxic condition followed by oxic exposure for 48 hrs by sulforhodamine B assay; assay type: functional
In short: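 Anoxic arm: A549 cells handled in an anaerobic chamber (≤10 ppm O2) with medium and plates preconditioned ≥48 h. 6000 cells/well, 2 h attachment. Serial dilutions from DMSO stocks, top final concentration 50 µg/mL, in duplicate. 4 h anaerobic drug exposure, then 48 h aerobic, then SRB readout.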

A549 [8] = assay: Ratio of GI50 for human A549 cells in oxic condition to GI50 for anoxic condition; assay type: functional
In short: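 A549 cells at 6000 cells/well. Drug exposure 4 h either anaerobic (≤10 ppm O2, preconditioned medium and plates) or under 95% air/5% CO2, then 48 h aerobic. SRB cytotoxicity read in duplicate, top final concentration 50 µg/mL. Ratio taken as oxic over anoxic value.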

[9] = biological target: T2, NADPH-cytochrome P450 oxidoreductase; assay: Substrate activity at rat NADPH-cytochrome P450 oxidoreductase expressed in supersomes assessed as compound cleavage after 24 hrs in anaerobic condition by HPLC analysis; settings: read-out: Activity; in short: as §2
[10] = Solubility of the compound in buffered saline; assay type: physicochemical; settings: buffer
[11] = Solubility of the compound in water; assay type: physicochemical; settings: buffer
[12] = Solubility of the compound in DMSO; assay type: physicochemical
4T1 = assay: Induction in necrosis in tumor of BALB/C mouse implanted with mouse 4T1 cells harboring firefly luciferase reporter gene at 180 mg/kg, ip measured after 72 to 96 hrs by hematoxylin and eosin staining based assay (reference value: 46%); assay type: functional

SMILES | degraded at 48 h [1] [%] | IC50 [2] [nM] | inhibition (Tubulin (Homo sapiens) [3]) [%] | inhibition (Tubulin (Homo sapiens) [4]) [%] | metabolised at 1.5 h [5] [%] | GI50 (A549 [6]) [nM] | GI50 (A549 [7]) [nM] | RatioGI50 (A549 [8]) | metabolised at 24 h [9] [%] | solubility [10] | solubility [11] | solubility [12] | Activity (4T1)
COc1ccc(/C=C\c2cc(OC)c(OC)c(OC)c2)c(OC(C)c2ccc([N+](=O)[O-])s2)c1O (stereo not drawn) | 0.5 | 840 | 34 | 90 | 5.6 | 180 | 260 | 0.69 |  |  |  |  | 
Nc1n[n+]([O-])c2ccccc2[n+]1[O-] [TIRAPAZAMINE] |  |  |  |  |  | 63000 | 6800 | 9.2 |  |  |  |  | 
COc1cc(/C=C\c2ccc(OC)c(OC(C)c3ccc([N+](=O)[O-])s3)c2OC(C)C)cc(OC)c1OC (stereo not drawn) | 0.69 | > 20000 |  |  | 3.8 | 2900 | 1200 | 2.4 |  |  |  |  | 
COc1ccc(/C=C\c2cc(OC)c(OC)c(OC)c2)c(OS(=O)(=O)c2ccc(C)cc2)c1O |  | 840 | 50 | 84 |  | 65 | 190 |  |  |  |  |  | 
COc1cc(/C=C\c2ccc(OC)c(OC(C)c3ccc([N+](=O)[O-])s3)c2OS(=O)(=O)c2ccc(C)cc2)cc(OC)c1OC (stereo not drawn) | 0.84 | > 20000 |  |  | 13.5 | 4600 | 3300 | 1.4 |  |  |  |  | 
COc1cc(/C=C\c2ccc(OC)c(OCc3ccc([N+](=O)[O-])s3)c2OC(C)C)cc(OC)c1OC | 1.59 | 12000 |  |  | 1.1 | 1900 | 300 | 6.3 |  |  |  |  | 
O=[N+]([O-])c1nccn1CC(O)CNCCBr (stereo not drawn) |  |  |  |  |  | > 89000 | 24000 |  |  |  |  |  | 
COc1cc(/C=C\c2ccc(OC)c(OCc3ccc([N+](=O)[O-])s3)c2O)cc(OC)c1OC | 0 | 4300 |  | 58 | 17.9 | 320 | 690 | 0.46 |  |  |  |  | 
COc1cc(/C=C\c2ccc(OC)c3c2OC(C)(c2ccc([N+](=O)[O-])s2)O3)cc(OC)c1OC (stereo not drawn) |  | > 20000 |  |  |  | 550 | 720 | 0.76 |  |  |  |  | 
COc1ccc(/C=C\c2cc(OC)c(OC)c(OC)c2)cc1O [COMBRETASTATIN A4] |  |  |  |  |  | 4.7 | 6.1 |  |  |  |  |  | 
COc1cc(/C=C\c2ccc(OC)c3c2OC(c2ccc([N+](=O)[O-])s2)O3)cc(OC)c1OC (stereo not drawn) |  | 1700 |  | 25 |  | 46 | 33 | 1.4 |  |  |  |  | 
COc1ccc(/C=C\c2cc(OC)c(OC)c(OC)c2)c(OC(C)C)c1O |  | 820 | 72 | 94 |  | 63 | 46 |  |  |  |  |  | 
COc1ccc(/C=C\c2cc(OC)c(OC)c(OC)c2)c(O)c1O [COMBRETASTATIN A-1] |  |  |  | 99.6 |  | 1200 | 820 |  |  |  |  |  | 
COc1ccc(/C=C\c2cc(OC)c(OC)c(OC)c2)cc1OC(C)c1ccc([N+](=O)[O-])s1 (stereo not drawn) |  | > 20000 |  | 15 | 4.1 | 150 | 38 | 4 |  |  |  |  | 
COc1ccc(/C=C\c2cc(OC)c(OC)c(OC)c2)c(OCc2ccc([N+](=O)[O-])s2)c1O | 0 | 1700 | 53 | 92 | 14.2 | 170 | 280 | 0.61 |  |  |  |  | 
COc1ccc(/C=C\c2cc(OC)c(OC)c(OC)c2)cc1OC(C)(C)c1ccc([N+](=O)[O-])s1 | 0.69 | > 20000 |  | 33 | 25.4 | 2200 | 53 | 41.5 | 100 | Insoluble | Insoluble | Soluble | 47 - 55%
COc1cc(/C=C\c2ccc(OC)c(OC(C)c3ccc([N+](=O)[O-])s3)c2O)cc(OC)c1OC (stereo not drawn) | 0 | 6200 |  | 72 | 25.5 | 310 | 51 | 6.1 |  |  |  |  | 
COc1cc(/C=C\c2ccc(OC)c(OC(C)(C)c3ccc([N+](=O)[O-])s3)c2OC(C)C)cc(OC)c1OC | 4.03 | 9500 |  |  | 7.6 | 1500 | 490 | 3.1 |  |  |  |  | 
COc1ccc(/C=C\c2cc(OC)c(OC)c(OC)c2)cc1OCc1ccc([N+](=O)[O-])s1 | 0.35 | > 20000 |  | 26 | 2.7 | 110 | 32 | 3.4 |  |  |  |  | 
COc1cc(/C=C\c2ccc(OC)c(OCc3ccc([N+](=O)[O-])s3)c2OS(=O)(=O)c2ccc(C)cc2)cc(OC)c1OC | 0.25 | > 20000 |  |  |  | 440 | 520 | 0.85 |  |  |  |  | 
